A selection: hits, their analogues and other compounds. The true share with any hit is near 2.9%.
TRPC6 activator = mouse TRPC6 channel activators, primary screen, cell-based, HEK293, membrane potential dye; B-score at 10 µM; AID 2550, 2010; Short transient receptor potential channel 6 (Mus musculus), Q61143; 310,000 compounds, 0.13% hits; HEK293-TRPC6 membrane potential dye fluorescence; active compounds read high;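 active = B-score of the integrated fluorescence ratio above library mean plus 3 SD, and starting fluorescence ratio within library mean plus 5 SD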;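 note: higher score means more depolarization so channel activation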
Target sequence (Q61143 whole entry, looked up): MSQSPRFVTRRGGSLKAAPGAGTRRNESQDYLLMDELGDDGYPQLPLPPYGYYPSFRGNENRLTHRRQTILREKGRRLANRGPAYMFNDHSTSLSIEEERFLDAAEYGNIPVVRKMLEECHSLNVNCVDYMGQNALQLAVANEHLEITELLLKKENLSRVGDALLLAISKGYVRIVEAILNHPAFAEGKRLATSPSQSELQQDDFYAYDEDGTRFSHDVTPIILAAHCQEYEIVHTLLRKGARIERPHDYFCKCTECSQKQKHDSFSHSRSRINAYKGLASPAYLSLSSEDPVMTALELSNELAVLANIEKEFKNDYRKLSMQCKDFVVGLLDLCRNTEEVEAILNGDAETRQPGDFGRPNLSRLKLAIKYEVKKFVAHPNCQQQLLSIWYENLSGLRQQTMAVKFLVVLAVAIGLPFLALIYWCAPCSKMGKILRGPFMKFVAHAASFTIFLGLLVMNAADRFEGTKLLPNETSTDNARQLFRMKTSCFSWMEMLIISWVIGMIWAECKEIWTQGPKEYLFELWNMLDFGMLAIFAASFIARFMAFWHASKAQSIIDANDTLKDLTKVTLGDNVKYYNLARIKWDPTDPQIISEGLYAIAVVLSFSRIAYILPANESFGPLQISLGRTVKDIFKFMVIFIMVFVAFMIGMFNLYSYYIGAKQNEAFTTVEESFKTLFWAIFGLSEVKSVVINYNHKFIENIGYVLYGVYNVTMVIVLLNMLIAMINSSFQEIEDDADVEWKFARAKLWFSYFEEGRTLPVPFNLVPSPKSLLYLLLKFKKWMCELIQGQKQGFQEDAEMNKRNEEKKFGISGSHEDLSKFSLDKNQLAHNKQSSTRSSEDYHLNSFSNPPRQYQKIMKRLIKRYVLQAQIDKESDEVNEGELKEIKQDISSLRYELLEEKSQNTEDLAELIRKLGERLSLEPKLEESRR
TRPC4 act = activators of mouse TRPC4 channel, primary screen, Fluo4 calcium, HEK293 TRPC4beta/mu-opioid cells; 310,000 compounds, 0.49% hits; AID 2237, 2010; Fluo4 calcium fluorescence; active compounds read high; Short transient receptor potential channel 4 (Mus musculus), Q9QUQ5; B-score at 10 µM;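 active = B-score above 5 SD of library B-scores, and initial fluorescence ratio not above library mean plus 5 SD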;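 note: positive B-score marks a calcium rise read as TRPC4 activation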
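Technique: kinetic Fluo4 calcium fluorescence; Test system: TRPC4beta and mu-opioid receptor HEK293 stable cells; Measure: B-scored integrated calcium fluorescence ratio; Benchmarks: low control buffer alone, high control maximal DAMGO; Schedule: 45 min room-temperature Fluo4 loading, 110 s read.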
Kir21 inh = inhibitors of mouse Kir2.1 inward-rectifier potassium channel; AID 1672, 2009; 310,000 compounds, 0.85% hits; B-score at 10 µM; HEK293-Kir2.1, FluxOR thallium flux fluorescence; active compounds read low; Inward rectifier potassium channel 2 (Mus musculus), P35561;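 active = fluorescence ratio B-score at or below minus 3 SD of library scores, with starting-brightness B-score within 2 SD, cut at about -4.2 in these data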;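 note: channel flux triggered by added potassium and thallium sulfate stimulus; B-score of peak minus minimum fluorescence over baseline after thallium stimulus; more negative B-score means stronger Kir2.1 block with less thallium influx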
TRPC4 potent = positive allosteric modulators of TRPC4, primary screen, cell-based, mouse TRPC4beta, HEK293 mu-opioid, Fluo-4 calcium. Short transient receptor potential channel 4 (Mus musculus), Q9QUQ5. DAMGO EC20, Fluo-4 Ca2+ flux; active compounds read high. B-score at 10 µM. 310,000 compounds, 0.42% hits. AID 2227, 2009;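 active = B-score of calcium response area above 5 SD of library B-scores, with initial fluorescence ratio within 5 SD of library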;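 note: B-score of integrated fluorescence ratio over time as area under calcium response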
TRPC4 inh = inhibitors of mouse TRPC4 channel, primary screen, Fluo4 calcium, HEK293 TRPC4beta/mu-opioid cells | B-score at 10 µM | 300,000 compounds, 0.39% hits | Short transient receptor potential channel 4 (Mus musculus), Q9QUQ5 | DAMGO-evoked Fluo4 calcium flux; active compounds read low;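 active = B-score over 3 SD under the library average, no early fluorescence shift, positive overall ratio signal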
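material = TRPC4beta/mu-opioid receptor HEK293 cell line | probe or stimulus = sequential submaximal and maximal DAMGO stimulation | compound dosing = one concentration per compound | measured by = Fluo4 Ca2+ flux fluorescence | evaluation = integrated fluorescence ratio relative to baseline, converted to per-well B score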
TRPC6 inhibitor = mouse TRPC6 channel inhibitors, primary screen, cell-based, HEK293, membrane potential dye; 310,000 compounds, 1.1% hits; ACh-evoked depolarization; active compounds read low; AID 2553, 2010; B-score at 10 µM; Short transient receptor potential channel 6 (Mus musculus), Q61143;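 active = B-score under library mean minus 3 SD, initial fluorescence not abnormally high, positive integrated signal ratio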;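 note: B-score derived from integrated fluorescence ratio over the kinetic read; more negative B-score means stronger inhibition of depolarization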
Active calls of the source: *.

`Cc1ccc(-c2nc3c(Cl)cc(Cl)cc3c(=O)n2O)cc1` gave TRPC6 activator inactive, TRPC4 act 112*, Kir21 inh 0.36, TRPC4 potent inactive, TRPC4 inh inactive and TRPC6 inhibitor inactive.
For CCOc1ccccc1Nc1nnc(SCc2nnc(-c3cc(OC)c(OC)c(OC)c3)o2)s1 the results were TRPC6 activator inactive, TRPC4 act inactive, Kir21 inh -0.1, TRPC4 potent 21*, TRPC4 inh inactive and TRPC6 inhibitor inactive.
For CN(C)CCN1C(=O)C(O)=C(C(=O)c2cc3ccccc3o2)C1c1cccc(Br)c1 (configuration not stated) the results were TRPC6 activator inactive, TRPC4 act inactive, Kir21 inh -0.45, TRPC4 potent inactive, TRPC4 inh inactive and TRPC6 inhibitor inactive.
CCCCOC(=O)N1CCOCCOCCOCC1 was read as TRPC6 activator inactive, TRPC4 act inactive, Kir21 inh -4.7*, TRPC4 potent inactive, TRPC4 inh inactive and TRPC6 inhibitor inactive.
COc1ccc(CCNC(=O)Cn2cccc2C(=O)c2ccccc2C)cc1OC was read as TRPC6 activator inactive, TRPC4 act inactive, Kir21 inh -5*, TRPC4 potent inactive, TRPC4 inh inactive and TRPC6 inhibitor inactive.
Screening COC(=O)c1cc2occc2n1Cc1ccc(Cl)cc1 returned TRPC6 activator inactive, TRPC4 act inactive, Kir21 inh -0.19, TRPC4 potent inactive, TRPC4 inh inactive and TRPC6 inhibitor inactive.
CCN1CCN(c2ccc(S(=O)(=O)N3CCCCC3)cc2NC(=O)c2ccccc2)CC1 was read as TRPC6 activator inactive, TRPC4 act inactive, Kir21 inh -0.29, TRPC4 potent inactive, TRPC4 inh inactive and TRPC6 inhibitor inactive.
`Cc1cc(C)c2c(CN3CCC(C)CC3)cc(=O)oc2c1C` gave TRPC6 activator inactive, TRPC4 act inactive, Kir21 inh 0.96, TRPC4 potent inactive, TRPC4 inh inactive and TRPC6 inhibitor inactive.
Screening CCN1C(N(C)CCc2cccs2)=N[C@@H](c2ccccc2)C(C(=O)OC)=C1C returned TRPC6 activator inactive, TRPC4 act inactive, Kir21 inh -2.1, TRPC4 potent inactive, TRPC4 inh -5* and TRPC6 inhibitor inactive.
COc1ccc(CCNC(=O)c2ccc(CS(=O)Cc3ccc(Cl)cc3)o2)cc1OC (configuration not stated) was read as TRPC6 activator inactive, TRPC4 act inactive, Kir21 inh -0.84, TRPC4 potent inactive, TRPC4 inh inactive and TRPC6 inhibitor inactive.
For COCCNS(=O)(=O)c1cccn1-c1ncc(C(F)(F)F)cc1Cl the results were TRPC6 activator inactive, TRPC4 act inactive, Kir21 inh -2.3, TRPC4 potent inactive, TRPC4 inh inactive and TRPC6 inhibitor inactive.
For COc1ccc(C2(c3ccc(O)cc3O)CC(c3ccccc3Cl)NC(=S)N2)cc1 (configuration not stated) the results were TRPC6 activator inactive, TRPC4 act inactive, Kir21 inh 0.96, TRPC4 potent 11*, TRPC4 inh inactive and TRPC6 inhibitor inactive.
Screening O=C(Cc1ccccc1)NNc1c2ccccc2nc2ccccc12 returned TRPC6 activator inactive, TRPC4 act inactive, Kir21 inh -0.66, TRPC4 potent inactive, TRPC4 inh inactive and TRPC6 inhibitor inactive.
Screening CCCCCCCNC(=O)C1(CC2CC(c3ccc(Cl)cc3)=NO2)CCNCC1 (configuration not stated) returned TRPC6 activator inactive, TRPC4 act inactive, Kir21 inh -10*, TRPC4 potent inactive, TRPC4 inh inactive and TRPC6 inhibitor inactive.
For CCCOc1ccc(CSC2=NCCN2)cc1[N+](=O)[O-] the results were TRPC6 activator inactive, TRPC4 act inactive, Kir21 inh 1, TRPC4 potent 12*, TRPC4 inh inactive and TRPC6 inhibitor inactive.
